Test results from ChEMBL document CHEMBL2169880, “Synthesis of C-Pseudonucleosides Bearing Thiazolidin-4-one as a Novel Potential Immunostimulating Agent” (2011).
The source made the active and inactive calls. The calls are words filed in the database; no cut-off is given here.

Legend:
[1] = (§1) Immunostimulating activity in BALb/c mouse splenocytes assessed as increase in concanavalin A-induced cell proliferation at 5 uM after 72 hrs by MTT assay; type: functional, Splenocyte
Method in brief: (§2)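 Mouse splenocytes co-treated with concanavalin A and compound at 5, 10, 25, 50 or 100 μM. Incubated 72 h at 37 °C under 5% CO₂, then proliferation read by MTT. Result expressed as % increase relative to Con A alone. Means ± SEM of at least three independent experiments.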

[2] = Immunostimulating activity in BALb/c mouse splenocytes assessed as increase in concanavalin A-induced cell proliferation at 100 uM after 72 hrs by MTT assay; type: functional, Splenocyte; method in brief: as §2
[3] = Immunostimulating activity in BALb/c mouse splenocytes assessed as increase in concanavalin A-induced cell proliferation at 50 uM after 72 hrs by MTT assay; type: functional, Splenocyte; method in brief: as §2
[4] = Immunostimulating activity in BALb/c mouse splenocytes assessed as increase in concanavalin A-induced cell proliferation at 25 uM after 72 hrs by MTT assay; type: functional, Splenocyte; method in brief: as §2
[5] = Immunostimulating activity in BALb/c mouse splenocytes assessed as increase in concanavalin A-induced cell proliferation at 10 uM after 72 hrs by MTT assay; type: functional, Splenocyte; method in brief: as §2
[6] = Immunostimulating activity in BALb/c mouse splenocytes assessed as increase in LPS-induced cell proliferation at 5 uM after 72 hrs by MTT assay; type: functional, Splenocyte
Method in brief: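 Splenocyte proliferation induced by LPS, with compound added at 5 μM. Reported as % increase over LPS-treated cells. Means ± SEM of at least three independent experiments.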

B [7] = test: Immunostimulating activity in BALb/c mouse CD19+ B cells at 5 uM after 72 hrs […]; type: functional, cell-based
Method in brief: (§3)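 CD3+, CD4+ and CD8+ T cells and CD19+ B cells from splenocyte cultures quantified by flow cytometry. Compound at 5, 10 or 50 μM, compared with Con A-treated cells. Means ± SEM of at least three independent experiments.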

T-cell [8] = test: Immunostimulating activity in BALb/c mouse CD8+ T cells at 5 uM after 72 hrs […]; type: functional, cell-based; method in brief: as §3
T-cell [9] = test: Immunostimulating activity in BALb/c mouse CD4+ T cells at 5 uM after 72 hrs by MTT assay; type: functional, cell-based
T-cell [10] = test: Immunostimulating activity in BALb/c mouse CD3+ T cells at 5 uM after 72 hrs by […]; type: functional, cell-based; method in brief: as §3
Splenocyte [11] = test: Immunostimulating activity in concanavalin A-stimulated BALb/c mouse splenocytes assessed as increase in IL2 secretion at 5 uM after 72 hrs by ELISA; type: functional
Method in brief: (§4)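 IL-4, IL-2 and IFN-γ measured by mouse ELISA in supernatants of total splenocyte cultures. Cultures contained concanavalin A (printed as 20 μM) plus compound at 5, 10 or 50 μM. Compared with Con A alone. Means ± SEM of at least three independent experiments.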

Splenocyte [12] = test: as §1; type: functional; method in brief: as §2
Splenocyte [13] = test: Immunostimulating activity in concanavalin A-stimulated BALb/c mouse splenocytes assessed as increase in IFNgamma secretion at 5 uM after 72 hrs by ELISA; type: functional, cell-based; method in brief: as §4
Splenocyte [14] = test: Immunostimulating activity in concanavalin A-stimulated BALb/c mouse splenocytes assessed as increase in IL4 secretion at 5 uM after 72 hrs by ELISA; type: functional; method in brief: as §4
Splenocyte [15] = test: Immunostimulating activity in BALb/c mouse splenocytes assessed as cell proliferation at 5 to 100 uM after 72 hrs by MTT assay; type: functional, cell-based
Method in brief: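 Mouse splenocytes exposed to compound without concanavalin A. Proliferation measured by MTT after 72 h at 37 °C, 5% CO₂.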

B [16] = test: Immunostimulating activity in BALb/c mouse CD19+ B cells at 10 uM after 72 hrs by MTT assay; type: functional, cell-based
T-cell [17] = test: Immunostimulating activity in BALb/c mouse CD8+ T cells at 10 uM after 72 hrs by MTT assay; type: functional, cell-based
T-cell [18] = test: Immunostimulating activity in BALb/c mouse CD4+ T cells at 10 uM after 72 hrs by […]; type: functional, cell-based; method in brief: as §3
T-cell [19] = test: Immunostimulating activity in BALb/c mouse CD3+ T cells at 10 uM after 72 hrs by MTT assay; type: functional, cell-based
Splenocyte [20] = test: Immunostimulating activity in concanavalin A-stimulated BALb/c mouse splenocytes assessed as increase in IL2 secretion at 10 uM after 72 hrs by ELISA; type: functional; method in brief: as §4
Splenocyte [21] = test: Immunostimulating activity in concanavalin A-stimulated BALb/c mouse splenocytes assessed as increase in IFNgamma secretion at 10 uM after 72 hrs by ELISA; type: functional; method in brief: as §4
Splenocyte [22] = test: Immunostimulating activity in concanavalin A-stimulated BALb/c mouse splenocytes assessed as increase in IL4 secretion at 10 uM after 72 hrs by ELISA; type: functional; method in brief: as §4
B [23] = test: Immunostimulating activity in BALb/c mouse CD19+ B cells at 50 uM after 72 hrs by MTT assay; type: functional, cell-based
T-cell [24] = test: Immunostimulating activity in BALb/c mouse CD8+ T cells at 50 uM after 72 hrs by […]; type: functional, cell-based; method in brief: as §3
T-cell [25] = test: Immunostimulating activity in BALb/c mouse CD4+ T cells at 50 uM after 72 hrs by MTT assay; type: functional, cell-based
T-cell [26] = test: Immunostimulating activity in BALb/c mouse CD3+ T cells at 50 uM after 72 hrs by […]; type: functional, cell-based; method in brief: as §3
Splenocyte [27] = test: Immunostimulating activity in concanavalin A-stimulated BALb/c mouse splenocytes assessed as increase in IL2 secretion at 50 uM after 72 hrs by ELISA; type: functional; method in brief: as §4
Splenocyte [28] = test: Immunostimulating activity in concanavalin A-stimulated BALb/c mouse splenocytes assessed as increase in IFNgamma secretion at 50 uM after 72 hrs by ELISA; type: functional; method in brief: as §4
Splenocyte [29] = test: Immunostimulating activity in concanavalin A-stimulated BALb/c mouse splenocytes assessed as increase in IL4 secretion at 50 uM after 72 hrs by ELISA; type: functional; method in brief: as §4

Structure (SMILES)	Activity [1] [%]	Activity [2] [%]	Activity [3] [%]	Activity [4] [%]	Activity [5] [%]	Activity (Splenocyte [15])	further results
CCCCCCCCN1C(=O)CS[C@@H]1[C@H]1O[C@H](CO)[C@@H](O)[C@@H]1O	<50	<50	<50	<50	<50	–	–
O=C1CS[C@@H]([C@H]2O[C@H](CO)[C@@H](O)[C@@H]2O)N1c1ccccc1	–	<50	<50	<50	<50	inactive	Activity [6]: 117%; Activity (B [7]): Active; Activity (T-cell [8]): inactive; Activity (T-cell [9]): Active; Activity (T-cell [10]): Active; Activity (Splenocyte [11]): 99%; Activity (Splenocyte [12]): Active; Activity (Splenocyte [13]): inactive; Activity (Splenocyte [14]): 39%
CCCCN1C(=O)CS[C@@H]1[C@H]1O[C@H](CO)[C@@H](O)[C@@H]1O	<50	<50	<50	<50	<50	–	–
CCCCN1C(=O)CS[C@H]1[C@H]1O[C@H](CO)[C@@H](O)[C@@H]1O	<50	<50	<50	<50	<50	–	–
CCCCCCCCCCCCCCCCCCN1C(=O)CS[C@H]1[C@H]1O[C@H](CO)[C@@H](O)[C@@H]1O	<50	<50	<50	<50	<50	–	–
CCCCCCCCCCCCCCCCCCN1C(=O)CS[C@@H]1[C@H]1O[C@H](CO)[C@@H](O)[C@@H]1O	<50	<50	<50	<50	<50	–	–
CN1C(=O)CS[C@H]1[C@H]1O[C@H](CO)[C@@H](O)[C@@H]1O	28	245	35	138	290	inactive	Activity (B [16]): inactive; Activity (T-cell [17]): inactive; Activity (T-cell [18]): Active; Activity (T-cell [19]): Active; Activity (Splenocyte [20]): 78%; Activity (Splenocyte [21]): 21%; Activity (Splenocyte [22]): 43%
CN1C(=O)CS[C@@H]1[C@H]1O[C@H](CO)[C@@H](O)[C@@H]1O	111	230	327	91	98	inactive	Activity (B [23]): inactive; Activity (T-cell [24]): inactive; Activity (T-cell [25]): Active; Activity (T-cell [26]): Active; Activity (Splenocyte [27]): 37%; Activity (Splenocyte [28]): 30%; Activity (Splenocyte [29]): 42%
O=C1CS[C@H]([C@H]2O[C@H](CO)[C@@H](O)[C@@H]2O)N1c1ccccc1	166	–	171	<50	<50	inactive	Activity [6]: 238%; Activity (B [7]): Active; Activity (T-cell [8]): inactive; Activity (T-cell [9]): Active; Activity (T-cell [10]): Active; Activity (Splenocyte [11]): 138%; Activity (Splenocyte [13]): inactive; Activity (Splenocyte [14]): 41%
CCCCCCCCN1C(=O)CS[C@H]1[C@H]1O[C@H](CO)[C@@H](O)[C@@H]1O	<50	<50	<50	<50	<50	–	–
